Source: ChEMBL document CHEMBL5523688, “Selective targeting of human TET1 by cyclic peptide inhibitors: Insights from biochemical profiling” (Bioorg Med Chem, 2024)
Activity calls are given as the source filed them. No cut-off for these calls is given here.

Experiments:
[1] = molecular target: T1, Methylcytosine dioxygenase TET1 (Homo sapiens, UniProt Q8NFU7); assay: (§1) Inhibition of N-terminal 3xFlag-tagged recombinant human TET1 catalytic domain (E1418 to V2136 residues) expressed in baculovirus infected Sf9 cells using 5-methylcytosine as substrate preincubated for 10 mins followed by substrate and DNA-cofactor addition measured after 30 mins by Alphascreen assay
T1 sequence (Q8NFU7 whole entry, the tested form may be a part): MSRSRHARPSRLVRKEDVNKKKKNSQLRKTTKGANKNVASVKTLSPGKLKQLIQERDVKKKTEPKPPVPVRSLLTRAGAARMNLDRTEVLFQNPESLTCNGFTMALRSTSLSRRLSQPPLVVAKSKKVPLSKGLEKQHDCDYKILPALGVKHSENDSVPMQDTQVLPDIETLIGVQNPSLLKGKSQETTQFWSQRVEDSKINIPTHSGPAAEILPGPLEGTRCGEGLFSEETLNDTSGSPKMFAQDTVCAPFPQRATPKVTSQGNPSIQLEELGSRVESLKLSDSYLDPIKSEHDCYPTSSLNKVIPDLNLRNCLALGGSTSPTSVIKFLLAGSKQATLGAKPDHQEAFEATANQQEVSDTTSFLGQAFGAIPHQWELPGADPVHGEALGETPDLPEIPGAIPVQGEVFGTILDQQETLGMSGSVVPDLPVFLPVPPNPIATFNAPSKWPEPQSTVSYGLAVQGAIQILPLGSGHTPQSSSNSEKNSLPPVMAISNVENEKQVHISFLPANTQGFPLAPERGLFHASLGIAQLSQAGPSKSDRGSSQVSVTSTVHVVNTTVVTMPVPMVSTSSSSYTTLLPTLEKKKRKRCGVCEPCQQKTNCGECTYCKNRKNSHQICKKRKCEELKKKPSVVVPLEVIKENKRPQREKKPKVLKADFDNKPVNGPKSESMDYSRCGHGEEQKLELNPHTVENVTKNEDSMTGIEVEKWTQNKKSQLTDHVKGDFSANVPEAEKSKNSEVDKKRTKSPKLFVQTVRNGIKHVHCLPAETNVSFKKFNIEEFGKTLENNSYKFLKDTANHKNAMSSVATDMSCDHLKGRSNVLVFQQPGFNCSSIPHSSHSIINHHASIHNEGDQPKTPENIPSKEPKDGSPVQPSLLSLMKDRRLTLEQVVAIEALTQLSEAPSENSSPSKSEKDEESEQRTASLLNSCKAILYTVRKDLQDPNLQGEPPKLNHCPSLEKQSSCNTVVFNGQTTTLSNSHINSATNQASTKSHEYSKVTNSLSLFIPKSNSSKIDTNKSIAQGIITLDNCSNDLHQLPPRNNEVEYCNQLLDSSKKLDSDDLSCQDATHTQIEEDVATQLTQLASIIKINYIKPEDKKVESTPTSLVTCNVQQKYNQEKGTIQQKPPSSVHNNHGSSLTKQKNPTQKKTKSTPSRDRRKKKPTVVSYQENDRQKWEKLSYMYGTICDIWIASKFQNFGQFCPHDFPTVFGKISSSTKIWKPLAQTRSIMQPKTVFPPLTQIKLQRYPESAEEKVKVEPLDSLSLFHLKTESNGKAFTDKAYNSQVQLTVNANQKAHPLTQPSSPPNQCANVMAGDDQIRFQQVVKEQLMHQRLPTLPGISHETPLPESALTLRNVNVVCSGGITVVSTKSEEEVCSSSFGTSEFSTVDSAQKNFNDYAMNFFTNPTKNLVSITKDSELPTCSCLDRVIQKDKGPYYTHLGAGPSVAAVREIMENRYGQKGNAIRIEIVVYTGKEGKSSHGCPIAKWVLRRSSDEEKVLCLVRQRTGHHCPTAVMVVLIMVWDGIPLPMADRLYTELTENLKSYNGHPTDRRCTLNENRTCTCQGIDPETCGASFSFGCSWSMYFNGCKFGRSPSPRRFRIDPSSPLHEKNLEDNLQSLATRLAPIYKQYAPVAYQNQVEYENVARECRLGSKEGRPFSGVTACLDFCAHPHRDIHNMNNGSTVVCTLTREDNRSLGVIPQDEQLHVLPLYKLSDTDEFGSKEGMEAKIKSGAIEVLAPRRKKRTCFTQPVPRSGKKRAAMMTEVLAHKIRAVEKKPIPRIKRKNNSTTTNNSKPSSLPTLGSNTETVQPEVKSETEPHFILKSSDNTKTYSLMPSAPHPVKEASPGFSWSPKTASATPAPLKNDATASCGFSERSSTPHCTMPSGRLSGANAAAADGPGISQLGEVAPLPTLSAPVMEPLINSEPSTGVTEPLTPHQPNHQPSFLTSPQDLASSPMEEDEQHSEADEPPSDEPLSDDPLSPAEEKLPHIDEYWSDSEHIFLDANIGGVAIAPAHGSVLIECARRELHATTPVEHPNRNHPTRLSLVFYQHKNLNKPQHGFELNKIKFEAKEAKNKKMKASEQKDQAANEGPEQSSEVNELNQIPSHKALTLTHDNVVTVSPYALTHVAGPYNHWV
In short: (§2)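 TET1 catalytic domain (E1418–V2136, Sf9 baculovirus) at 2 nM was preincubated 10 min with inhibitor (1% DMSO) in HEPES 50 mM pH 7.3, 150 mM NaCl, 0.1% BSA, 0.01% Tween-20. Reaction was started with ascorbate 200 µM, Fe(II) 20 µM, 2OG 20 µM and 5mC ssDNA 10 nM, run 30 min, then EDTA-quenched. Anti-5hmC antibody with AlphaScreen beads, 45–60 min, luminescence read. Three independent replicates.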

[2] = molecular target: T1, Methylcytosine dioxygenase TET1; assay: Inhibition of FLAG-tagged human TET1 catalytic domain (E1418 to V2136 residues) expressed in doxycycline induced human U2OS cells assessed as reduction in 5-hydroxymethylcytosine level at 30 to 100 uM incubated for 24 hrs by immunofluorescence assay; format: cell-based; details: dose 30-100 µM
In short: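 U2OS cells stably carrying dox-inducible FLAG-tagged TET1 catalytic domain were seeded at 5,000/well in DMEM with Tet-approved FBS (10%), penicillin/streptomycin and L-glutamine, then held 4 h at 37 °C. Induction used doxycycline 1 μg/mL alongside compound (1% DMSO final) for 24 h. Cells were fixed, permeabilised, blocked, immunostained (rabbit polyclonal oxidised-cytosine antibody 1:500, anti-FLAG 1:1000, 16 h) and DAPI-counterstained. Mean staining intensity of FLAG-TET1 cells was imaged.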

[3] = molecular target: Methylcytosine dioxygenase TET2 (Homo sapiens, UniProt Q6N021); assay: Inhibition of N-terminal His-tagged recombinant human TET2 catalytic domain LCIdel mutant (D1129 to G1936 residues with Y1481 to N1843 replaced by 3 x GGGGS linker) expressed in Escherichia coli BL21 (DE3) using 5-methylcytosine as substrate preincubated for 10 mins followed by substrate and DNA-cofactor addition measured after 10 mins by Alphascreen assay
[4] = molecular target: T2, Methylcytosine dioxygenase TET3 (Homo sapiens, UniProt O43151); assay: (§3) Inhibition of recombinant human TET3 catalytic domain (E824 to I1795 residues) expressed in baculovirus infected Sf9 cells using 5-methylcytosine as substrate preincubated for 10 mins followed by substrate and DNA-cofactor addition measured after 10 mins by Alphascreen assay
[5] = molecular target: T2, Methylcytosine dioxygenase TET3; assay: as §3, with “as substrate assessed as change in pIC50 preincubated for” for “as substrate preincubated for”; details: time 20.0 min
[6] = molecular target: T1, Methylcytosine dioxygenase TET1; assay: as §1, with “as substrate assessed as change in pIC50 preincubated for” for “as substrate preincubated for”; details: time 40.0 min; in short: as §2
[7] = system: Methylcytosine dioxygenase TET2 (Homo sapiens), Q6N021 [UNDEFINED MUTATION]; details: time 20.0 min
[8] = molecular target: T1, Methylcytosine dioxygenase TET1; assay: Inhibition of FLAG-tagged human TET1 catalytic domain (E1418 to V2136 residues) expressed in doxycycline induced human U2OS cells assessed as reduction in 5-hydroxymethylcytosine level at 50 to 100 uM incubated for 24 hrs by immunofluorescence assay; format: cell-based; details: dose 50-100 µM
In short: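 U2OS cells stably carrying dox-inducible FLAG-tagged TET1 catalytic domain (E1418–V2136), 5,000/well, seeded 4 h at 37 °C in DMEM with Tet-approved 10% FBS, pen/strep and L-glutamine. Doxycycline 1 µg/mL induction plus compound dosing (1% DMSO final) for 24 h. After fixation, cells were co-stained with anti-5hmC and anti-FLAG antibodies plus DAPI, then imaged. Read-out was mean 5hmC fluorescence in FLAG-positive cells.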

[9] = Selectivity ratio of pIC50 for inhibition of N-terminal 3xFlag-tagged recombinant human TET1 catalytic domain (E1418 to V2136 residues) expressed in baculovirus infected Sf9 cells to pIC50 for inhibition of recombinant human TET3 catalytic domain (E824 to I1795 residues) expressed in baculovirus infected Sf9 cells

| IC50 ([1]; read-out: pIC50 (converted)) [µM] | IC50 ([4]; read-out: pIC50 (converted)) [µM] | deltapIC50 [5] | deltapIC50 [6] | deltapIC50 [7] | inhibition [8] | IC50 ([1]; read-out: IC50) [µM] | IC50 ([4]; read-out: IC50) [µM] | Compound | inhibition [2] | pIC50 [3] | Ratio pIC50 [9] |
| --- | --- | --- | --- | --- | --- | --- | --- | --- | --- | --- | --- |
| 0.251 | > 100 | – | – | – | – | – | – | N=C(N)NCCC[C@H](NC(=O)[C@H](CCCNC(=N)N)NC(=O)[C@H](CCCNC(=N)N)NC(=O)[C@H](CCCNC(=N)N)NC(=O)[C@H](CCCNC(=N)N)NC(=O)[C@H](CCCNC(=N)N)NC(=O)[C@H](CCCNC(=N)N)NC(=O)[C@@H](N)CCCNC(=N)N)C(=O)O | Active | 6.45 | – |
| 9.55 | 15.5 | -0.46 | -1.46 | -0.4 | – | – | – | CC[C@H](C)[C@@H]1NC(=O)[C@H](CC(C)C)NC(=O)[C@@H](Cc2ccc(O)cc2)NC(=O)CSC[C@@H](C(N)=O)NC(=O)[C@H](CO)NC(=O)[C@H](Cc2c[nH]cn2)NC(=O)[C@H](CCC(=O)O)NC(=O)[C@H](Cc2c[nH]c3ccccc23)NC(=O)[C@H](Cc2c[nH]c3ccccc23)NC(=O)[C@H]([C@@H](C)O)NC(=O)[C@H](C)NC(=O)[C@H](Cc2ccc(O)cc2)NC(=O)[C@H](C)NC(=O)[C@H](Cc2ccc(O)cc2)NC1=O | – | 4.3 | – |
| 0.0182 | 0.182 | – | – | – | Active | 0.25 | > 100 | CC[C@H](C)[C@@H]1NC(=O)[C@H](CC(C)C)NC(=O)[C@@H](Cc2ccc(O)cc2)NC(=O)CSC[C@H](C(=O)N[C@@H](Cc2ccc(O)cc2)C(=O)NCC(=O)N[C@@H](CCCNC(=N)N)C(=O)N[C@@H](CCCCN)C(=O)N[C@@H](CCCCN)C(=O)N[C@@H](CCCNC(=N)N)C(=O)N[C@@H](CCCNC(=N)N)C(=O)N[C@@H](CCC(N)=O)C(=O)N[C@@H](CCCNC(=N)N)C(=O)N[C@@H](CCCNC(=N)N)C(N)=O)NC(=O)[C@H](CO)NC(=O)[C@H](Cc2c[nH]cn2)NC(=O)[C@H](CCC(=O)O)NC(=O)[C@H](Cc2c[nH]c3ccccc23)NC(=O)[C@H](Cc2c[nH]c3ccccc23)NC(=O)[C@H]([C@@H](C)O)NC(=O)[C@H](Cc2ccc(O)cc2)NC(=O)[C@H](Cc2ccc(O)cc2)NC(=O)[C@H](C)NC(=O)[C@H](Cc2ccc(O)cc2)NC1=O | – | 6.91 | – |
| 6.92 | 20.4 | -0.59 | -1.32 | -0.36 | – | – | – | CC[C@H](C)[C@@H]1NC(=O)[C@H](CC(C)C)NC(=O)[C@@H](Cc2ccc(O)cc2)NC(=O)CSC[C@@H](C(N)=O)NC(=O)[C@H](CO)NC(=O)[C@H](Cc2c[nH]cn2)NC(=O)[C@H](CCC(=O)O)NC(=O)[C@H](Cc2c[nH]c3ccccc23)NC(=O)[C@H](C)NC(=O)[C@H]([C@@H](C)O)NC(=O)[C@H](Cc2ccc(O)cc2)NC(=O)[C@H](Cc2ccc(O)cc2)NC(=O)[C@H](C)NC(=O)[C@H](Cc2ccc(O)cc2)NC1=O | – | 4.34 | – |
| 0.407 | 23.4 | – | – | – | – | – | – | CC[C@H](C)[C@@H]1NC(=O)[C@H](CC(C)C)NC(=O)[C@@H](Cc2ccc(O)cc2)NC(=O)CSC[C@@H](C(=O)NCC(=O)N[C@@H](CO)C(=O)NCC(=O)N[C@@H](CO)C(=O)N[C@@H](CC(=O)O)C(=O)N[C@@H](Cc2ccc(O)cc2)C(=O)N[C@@H](CCCCN)C(=O)N[C@@H](CC(=O)O)C(=O)N[C@@H](CC(=O)O)C(=O)N[C@@H](CC(=O)O)C(=O)N[C@@H](CC(=O)O)C(=O)N[C@@H](CCCCN)C(N)=O)NC(=O)[C@H](CO)NC(=O)[C@H](Cc2c[nH]cn2)NC(=O)[C@H](CCC(=O)O)NC(=O)[C@H](Cc2c[nH]c3ccccc23)NC(=O)[C@H](Cc2c[nH]c3ccccc23)NC(=O)[C@H]([C@@H](C)O)NC(=O)[C@H](Cc2ccc(O)cc2)NC(=O)[C@H](Cc2ccc(O)cc2)NC(=O)[C@H](C)NC(=O)[C@H](Cc2ccc(O)cc2)NC1=O | – | 4.59 | 58 |
| 0.195 | 3.09 | 0.24 | 0.23 | 0.23 | – | – | – | CC[C@H](C)[C@@H]1NC(=O)[C@H](CC(C)C)NC(=O)[C@@H](Cc2ccc(O)cc2)NC(=O)CSC[C@@H](C(N)=O)NC(=O)[C@H](CO)NC(=O)[C@H](C)NC(=O)[C@H](CCC(=O)O)NC(=O)[C@H](Cc2c[nH]c3ccccc23)NC(=O)[C@H](Cc2c[nH]c3ccccc23)NC(=O)[C@H]([C@@H](C)O)NC(=O)[C@H](Cc2ccc(O)cc2)NC(=O)[C@H](Cc2ccc(O)cc2)NC(=O)[C@H](C)NC(=O)[C@H](Cc2ccc(O)cc2)NC1=O | – | 4.93 | – |
| 3.09 | 11 | -0.32 | -0.97 | -0.31 | – | – | – | CC[C@H](C)[C@@H]1NC(=O)[C@H](C)NC(=O)[C@@H](Cc2ccc(O)cc2)NC(=O)CSC[C@@H](C(N)=O)NC(=O)[C@H](CO)NC(=O)[C@H](Cc2c[nH]cn2)NC(=O)[C@H](CCC(=O)O)NC(=O)[C@H](Cc2c[nH]c3ccccc23)NC(=O)[C@H](Cc2c[nH]c3ccccc23)NC(=O)[C@H]([C@@H](C)O)NC(=O)[C@H](Cc2ccc(O)cc2)NC(=O)[C@H](Cc2ccc(O)cc2)NC(=O)[C@H](C)NC(=O)[C@H](Cc2ccc(O)cc2)NC1=O | – | 4.38 | – |
| 13.8 | 15.1 | -0.46 | -1.63 | < -0.7 | – | – | – | CC[C@H](C)[C@@H]1NC(=O)[C@H](CC(C)C)NC(=O)[C@@H](Cc2ccc(O)cc2)NC(=O)CSC[C@@H](C(N)=O)NC(=O)[C@H](CO)NC(=O)[C@H](Cc2c[nH]cn2)NC(=O)[C@H](CCC(=O)O)NC(=O)[C@H](C)NC(=O)[C@H](Cc2c[nH]c3ccccc23)NC(=O)[C@H]([C@@H](C)O)NC(=O)[C@H](Cc2ccc(O)cc2)NC(=O)[C@H](Cc2ccc(O)cc2)NC(=O)[C@H](C)NC(=O)[C@H](Cc2ccc(O)cc2)NC1=O | – | < 4 | – |
| 1.23 | 13.8 | -0.42 | -0.57 | -0.29 | – | – | – | CC(C)C[C@@H]1NC(=O)[C@@H](Cc2ccc(O)cc2)NC(=O)CSC[C@@H](C(N)=O)NC(=O)[C@H](CO)NC(=O)[C@H](Cc2c[nH]cn2)NC(=O)[C@H](CCC(=O)O)NC(=O)[C@H](Cc2c[nH]c3ccccc23)NC(=O)[C@H](Cc2c[nH]c3ccccc23)NC(=O)[C@H]([C@@H](C)O)NC(=O)[C@H](Cc2ccc(O)cc2)NC(=O)[C@H](Cc2ccc(O)cc2)NC(=O)[C@H](C)NC(=O)[C@H](Cc2ccc(O)cc2)NC(=O)[C@H](C)NC1=O | – | 4.41 | – |
| 10.7 | 15.8 | -0.47 | -1.51 | -0.48 | – | – | – | CC[C@H](C)[C@@H]1NC(=O)[C@H](CC(C)C)NC(=O)[C@@H](Cc2ccc(O)cc2)NC(=O)CSC[C@@H](C(N)=O)NC(=O)[C@H](CO)NC(=O)[C@H](Cc2c[nH]cn2)NC(=O)[C@H](CCC(=O)O)NC(=O)[C@H](Cc2c[nH]c3ccccc23)NC(=O)[C@H](Cc2c[nH]c3ccccc23)NC(=O)[C@H]([C@@H](C)O)NC(=O)[C@H](Cc2ccc(O)cc2)NC(=O)[C@H](Cc2ccc(O)cc2)NC(=O)[C@H](C)NC(=O)[C@H](C)NC1=O | – | 4.22 | – |

| Compound | IC50 ([1]; read-out: pIC50 (converted)) [µM] | IC50 ([4]; read-out: pIC50 (converted)) [µM] | deltapIC50 [5] | deltapIC50 [6] | deltapIC50 [7] | inhibition [8] | IC50 ([1]; read-out: IC50) [µM] | IC50 ([4]; read-out: IC50) [µM] | inhibition [2] | pIC50 [3] | Ratio pIC50 [9] |
| --- | --- | --- | --- | --- | --- | --- | --- | --- | --- | --- | --- |
| N=C(N)NCCC[C@H](NC(=O)[C@H](CCCNC(=N)N)NC(=O)[C@H](CCCNC(=N)N)NC(=O)[C@H](CCC(N)=O)NC(=O)[C@H](CCCNC(=N)N)NC(=O)[C@H](CCCNC(=N)N)NC(=O)[C@H](CCCCN)NC(=O)[C@H](CCCCN)NC(=O)[C@H](CCCNC(=N)N)NC(=O)CNC(=O)[C@@H](N)Cc1ccc(O)cc1)C(=O)O | 1.15 | > 100 | – | – | – | – | – | – | Active | 5.39 | – |
